# Results taken from ChEMBL document CHEMBL5715960, “Epigenetic Co-Deregulation of EZH2/TET1 is a Senescence-Countering, Actionable Vulnerability in Triple-Negative Breast Cancer” (Theranostics, 2019).
# Active and inactive are the calls of the source. The rule behind the calls is not given here.
# Legend:
# MDA-MB-231 [1] = experiment: Induction of cell cycle arrest in human MDA-MB-231 cells assessed as accumulation of cells at S phase measured at 2 uM by BrdU/PI staining based flow cytometric analysis (reference value: 44.6%); type: functional
# MDA-MB-231 [2] = experiment: Effect on human MDA-MB-231 cells assessed as apoptotic phenotype by measuring increase in BIM expression level at 2 uM in presence of adriamycin by immunoblot analysis; type: functional, cell-based
# Outline: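 Immunoblot of cell lysates after 0.05 µg/ml adriamycin alone, with 2 µM GSK343, or DMSO. α-Tubulin and total H3 used as loading controls.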
# MCF7 [3] = experiment: Effect on human MCF7 cells assessed as decrease in H3K27me3 level at 2 uM in presence of adriamycin by immunoblot analysis; type: functional, cell-based
# Outline: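 Immunoblot of MDA-MB-231 and MCF7 lysates after 0.005 µg/ml adriamycin with or without 2 µM GSK343, or DMSO. α-Tubulin and total H3 used as loading controls.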
# MDA-MB-231 [4] = experiment: Effect on human MDA-MB-231 cells assessed as increase in global 5hmc level by dot analysis; type: functional, cell-based
# Outline: (§1)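 Global 5hmC measured by dot blot on genomic DNA from cells given GSK343 or carrying EZH2 knock-down, with DMSO or scrambled shRNA as controls. DNA denatured in 0.1 M NaOH at 99 °C for 5 min, then neutralized with ammonium sulfate pH 7.0. 5 µg spotted, UV-crosslinked, probed with anti-5hmC for 1 h at room temperature, ECL detection, dot intensity quantified. Mean ± SD.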
# MDA-MB-231 [5] = experiment: Effect on human MDA-MB-231 cells expressing shTET1 assessed as reduction in cyclinA by immunoblot analysis; type: functional, cell-based
# MDA-MB-436 [6] = experiment: Cytotoxicity against human MDA-MB-436 cells assessed as killing of cells at 2 uM in presence of adriamycin; type: functional, cell-based
# Outline: (§2)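 Viability after a range of adriamycin concentrations given alone or together with 2 µM GSK343, measured by Guava ViaCount; mean ± SD.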
# MDA-MB-453 [7] = experiment: Antiproliferative activity against human MDA-MB-453 cells at 0.5 to 2 uM for 2 days by Guava viacount assay; type: functional, cell-based; conditions: dose 0.5-2 µM, time 2.0 day
# Outline: (§3)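 Cells plated at 2 × 10^4 (24-well) or 1 × 10^5 (12-well), exposed to a range of GSK343 concentrations for 2 days against DMSO solvent control; cell number and viability read by Guava ViaCount flow cytometry, relative to DMSO. Triplicate; mean ± SD.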
# MDA-MB-231 [8] = experiment: Induction of cell cycle arrest in human MDA-MB-231 cells assessed as accumulation of cells at G1 phase measured at 2 uM by BrdU/PI staining based flow cytometric analysis (reference value: 51.5%); type: functional
# MDA-MB-231 [9] = experiment: Upregulation of CDKN1A gene in human MDA-MB-231 cells at 2 uM by qRT-PCR analysis; type: functional, cell-based
# Outline: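 Relative transcript levels measured by qRT-PCR in cells treated with 2 µM inhibitor, normalised to DMSO-treated control cells. Triplicate experiments unless stated otherwise; mean ± SD reported; unpaired two-tailed Student's t-test at p < 0.05.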
# MCF7 [10] = experiment: Effect on human MCF7 cells assessed as increase in TET1 transcription by qRT-PCR analysis; type: functional, cell-based
# Outline: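 qRT-PCR of TET1, TET2 and TET3 transcripts in breast cancer cells exposed to GSK343 (2 µM unless otherwise indicated), shown relative to DMSO-treated cells. Mean ± SD, triplicate unless stated.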
# MDA-MB-231 [11] = experiment: Antiproliferative activity against human MDA-MB-231 cells at 0.5 to 2 uM for 2 days by Guava viacount assay; type: functional, cell-based; conditions: dose 0.5-2 µM, time 2.0 day; outline: as §3
# MDA-MB-436 [12] = experiment: Induction of apoptosis in human MDA-MB-436 cells assessed as increase in accumulation of cells at G1 phase in presence of adriamycin by BrdU/PI-based cell cycle analysis; type: functional
# Outline: (§4)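 Cell cycle by BrdU/PI staining and flow cytometry, giving G1, S and G2 fractions. Cells received 0.005 µg/ml adriamycin with or without 2 µM GSK343, or DMSO. Mean ± SD.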
# MDA-MB-231 [13] = experiment: Effect on human MDA-MB-231 cells assessed as increase in TET1 protein level by qRT-PCR analysis
# MDA-MB-436 [14] = experiment: Antiproliferative activity against human MDA-MB-436 cells assessed as increase in cell death at 10 uM for 2 days by Guava viacount assay; type: functional, cell-based; conditions: time 2.0 day; outline: as §3
# MDA-MB-231 [15] = experiment: Induction of apoptosis in human MDA-MB-231 cells xenografted in Crl:NU-Foxn1-nu/nu mouse assessed as apoptotic cells in tumor administered at 5 mg/kg, ip in presence of adriamycin treated for 21 days by TUNEL staining analysis; type: functional, organism-based; conditions: time 21.0 day
# Outline: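 TUNEL staining of xenograft tumor sections. Dosing started when tumors reached about 50 mm3: twice-weekly intraperitoneal GSK343 5 mg/kg, adriamycin 1 mg/kg, the combination, or DMSO solvent control, for 21 days.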
# BT-474 = experiment: Antiproliferative activity in human BT-474 cells assessed as increase in SA-beta-gal positive cells at 2 uM for 5 days by SA-beta-gal staining analysis; type: toxicity, cell-based; conditions: bt-474, 120 h, time 5 day
# Outline: (§5)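 GSK343 2 µM or DMSO for 5 days, then chromogenic SA-β-gal staining and counting of positive cells. Triplicate; mean ± SD.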
# MDA-MB-436 [16] = experiment: Effect on human MDA-MB-436 cells assessed as increase in global 5hmc level by dot analysis; type: functional, cell-based; outline: as §1
# MCF7 [17] = experiment: Antiproliferative activity in human MCF7 cells assessed as increase in SA-beta-gal positive cells at 2 uM for 5 days by SA-beta-gal staining analysis; type: toxicity, cell-based; conditions: mcf7, 120 h, time 5 day; outline: as §5
# MDA-MB-436 [18] = experiment: Induction of apoptosis in human MDA-MB-436 cells assessed as decrease in accumulation of cells at S phase in presence of adriamycin by BrdU/PI-based cell cycle analysis; type: functional; outline: as §4
# MDA-MB-231 [19] = experiment: Upregulation of […] signalling in human MDA-MB-231 cells at 2 uM for 2 days by immunoblot analysis; type: functional, cell-based; conditions: time 2.0 day
# MDA-MB-231 [20] = experiment: Downregulation of EZH2 in human MDA-MB-231 cells at 2 uM for 2 days by immunoblot analysis; type: functional, cell-based; conditions: time 2.0 day
# MDA-MB-436 [21] = experiment: Effect on human MDA-MB-436 cells assessed as increase in TET1 protein level by qRT-PCR analysis
# MDA-MB-231 [22] = experiment: Cytotoxicity against human MDA-MB-231 cells assessed as killing of cells at 2 uM in presence of adriamycin; type: functional, cell-based; outline: as §2
# MDA-MB-436 [23] = experiment: Antiproliferative activity against human MDA-MB-436 cells at 0.5 to 2 uM for 2 days by Guava viacount assay; type: functional, cell-based; conditions: dose 0.5-2 µM, time 2.0 day; outline: as §3
# MDA-MB-231 [24] = experiment: Induction of apoptosis in human MDA-MB-231 cells assessed as increase in accumulation of cells at G1 phase in presence of adriamycin by BrdU/PI-based cell cycle analysis; type: functional; outline: as §4
# MDA-MB-361 = experiment: Antiproliferative activity in human MDA-MB-361 cells assessed as increase in SA-beta-gal positive cells at 2 uM for 5 days by SA-beta-gal staining analysis; type: toxicity, cell-based; conditions: mda-mb-361, 120 h, time 5 day; outline: as §5
# MCF7 [25] = experiment: Effect on human MCF7 cells assessed as increase in global 5hmc level by dot analysis; type: functional, cell-based; outline: as §1
# MDA-MB-453 [26] = experiment: Antiproliferative activity against human MDA-MB-453 cells assessed as increase in cell death at 10 uM for 2 days by Guava viacount assay; type: functional, cell-based; conditions: time 2.0 day; outline: as §3
compound,measurement,setting,value
CCCc1cc(C)[nH]c(=O)c1CNC(=O)c1cc(-c2ccnc(N3CCN(C)CC3)c2)cc2c1cnn2C(C)C,Activity,MDA-MB-231 [1],16.1%
same,Activity,MDA-MB-231 [2],Active
same,Activity,MCF7 [3],inactive
same,Activity,MDA-MB-231 [4],Active
same,Activity,MDA-MB-231 [5],inactive
same,Activity,MDA-MB-436 [6],Active
same,Activity,MDA-MB-453 [7],Active
same,Activity,MDA-MB-231 [8],76.8%
same,Activity,MDA-MB-231 [9],Active
same,Activity,MCF7 [10],inactive
same,Activity,MDA-MB-231 [11],Active
same,Activity,MDA-MB-436 [12],Active
same,Activity,MDA-MB-231 [13],Active
same,Activity,MDA-MB-436 [14],Active
same,Activity,MDA-MB-231 [15],Active
same,Activity,BT-474,Non-Toxic
same,Activity,MDA-MB-436 [16],Active
same,Activity,MCF7 [17],Non-Toxic
same,Activity,MDA-MB-436 [18],Active
same,Activity,MDA-MB-231 [19],Active
same,Activity,MDA-MB-231 [20],Active
same,Activity,MDA-MB-436 [21],Active
same,Activity,MDA-MB-231 [22],Active
same,Activity,MDA-MB-436 [23],Active
same,Activity,MDA-MB-231 [24],Active
same,Activity,MDA-MB-361,Non-Toxic
same,Activity,MCF7 [25],inactive
same,Activity,MDA-MB-453 [26],Active
